GSTO1 counter: counter-screen for RBBP9 inhibitors: inhibitors of human GSTO1; P78417; recombinant GSTO1, activity-based probe fluorescence polarization; inhibition, % at 5.96 µM; 300,000 compounds, 1.1% hits; AID 1974;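 active means inhibition above the campaign mean inhibition plus 3 SD, cut at about 35% in these data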;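 further: 0% = GSTO1-1 with DMSO and 100% = wells lacking GSTO1-1 enzyme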
PRMT1 FP inh: inhibitors of human PRMT1. Q99873. recombinant PRMT1, activity-based probe fluorescence polarization. inhibition, % at 2.79 µM. 370,000 compounds, 1.3% hits. AID 652257;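 active means inhibition above about 21% made by adding two undisclosed values, limit read from the data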
Target sequence (Q99873 whole entry, looked up): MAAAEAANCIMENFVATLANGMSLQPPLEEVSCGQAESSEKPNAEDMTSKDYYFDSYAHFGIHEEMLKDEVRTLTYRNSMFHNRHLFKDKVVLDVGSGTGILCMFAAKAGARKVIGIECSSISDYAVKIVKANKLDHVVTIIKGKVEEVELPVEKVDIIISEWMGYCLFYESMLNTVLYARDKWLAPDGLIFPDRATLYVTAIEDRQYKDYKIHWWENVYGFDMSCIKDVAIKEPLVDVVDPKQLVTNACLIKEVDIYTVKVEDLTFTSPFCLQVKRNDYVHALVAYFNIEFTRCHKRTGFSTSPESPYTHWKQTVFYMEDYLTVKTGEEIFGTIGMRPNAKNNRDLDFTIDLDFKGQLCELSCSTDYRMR
PAD4 inh: PAD4 (human) enzyme inhibition | recombinant PAD4, RCA probe fluorescence polarization | inhibition, % at 6.36 µM | 330,000 compounds, 0.41% hits;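 active means percent inhibition above a cutoff equal to the mean of all tested compounds plus 3 SD, cut at about 15% in these data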;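 further: 0% = PAD4 with RCA probe and DMSO and 100% = probe without PAD4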
CTSL1 counter: cathepsin L1 inhibition, PFM18AAP counter-screen; AID 1906; recombinant F. hepatica cathepsin L1, Z-Leu-Arg-MCA fluorescence; inhibition, % at 5.96 µM; 300,000 compounds, 0.49% hits;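 active means inhibition above the mean of all tested compounds plus 3 SD, set per screening campaign, cut at about 17% in these data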;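 further: 0% = plate median of test compound wells and 100% = 1 µM Z-Phe-Ala-diazomethylketone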
TDP2 absorb: TDP2 (human) inhibition, absorbance primary screen; O95551; recombinant TDP2, T5PNP hydrolysis, p-nitrophenol absorbance 415 nm; inhibition, % at 12.8 µM; 370,000 compounds, 0.34% hits; AID 720702;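 active means inhibition above the mean of all tested compounds plus 3 SD, set per campaign, cut at about 25% in these data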;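 further: 0% = DMSO with enzyme and 100% = buffer with substrate but no TDP2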
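System – recombinant human TDP2 · Quantity – TDP2 enzyme at 120 nM final · Doses – single concentration, 12.8 µM nominal, with 1% DMSO · Incubation – 2 h at 37 °C · Measured by – epi absorbance of p-nitrophenol freed from T5PNP by hydrolysis · Read-out – % inhibition relative to enzyme-containing and enzyme-free wells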
GSTO1 inh conf: confirmation of human GSTO1 inhibitors; 2,400 compounds, 54% hits; shares compounds with GSTO1 counter; recombinant GSTO1, probe fluorescence polarization; inhibition, % at 5.96 µM; AID 2176;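 active means inhibition above the primary screen's cutoff, its mean inhibition plus 3 SD, cut at about 35% in these data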;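 further: loss of polarization as inhibitors block binding of rhodamine sulfonate ester activity probe; 0% = GSTO1 with DMSO and 100% = wells lacking GSTO1 enzyme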
GSTO1 ABPP inh: GSTO1 (human) inhibition by gel ABPP; shares compounds with GSTO1 counter; recombinant GSTO1, gel ABPP SE-Rh probe fluorescence; inhibition, % at 1 µM; 130 compounds, 30% hits;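 active means inhibition of the enzyme GSTO1 above about 75%, limit read from the data; inactive means inhibition below that limit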
Starred values were filed as active, the others as inactive; · = no result given. Only some compounds are listed: those with a hit (about 2.5% of all), similar ones and a draw of the others.

SMILES	GSTO1 counter	PRMT1 FP inh	PAD4 inh	CTSL1 counter	TDP2 absorb	GSTO1 inh conf	others
COc1ccccc1N=Nc1ccc(O)c2ncccc12	51*	2	-6	1	12	10
O=C1c2ccccc2C(=O)c2c(NCCCN(CCO)CCO)cccc21	·	2	·	·	-15	·
CCCN(CC(=O)Nc1ccccc1C)C(=O)CCl	81*	-1	-1	16	-1	92*	GSTO1 ABPP inh=4
O=C(Nc1ccc2c(c1)OCO2)c1cccc(F)c1	2	-5	-1	0	2	·
Nc1c(C(=O)OCC(=O)Nc2ccccc2Br)[nH]c(=O)[nH]c1=O	·	4	-10	·	7	·
COc1cccc(N(C(=O)CCl)C(C(=O)NCCc2ccccc2)c2cccs2)c1 (stereo unspecified)	94*	2	11	0	3	95*	GSTO1 ABPP inh=75*
Cc1cc(NS(=O)(=O)C2CCN(C(=O)Cc3ccc(Cl)c(Cl)c3)CC2)no1	·	2	·	·	4	·
O=C(NCCc1c[nH]c2ccccc12)OCc1cn(Cc2ccc(F)cc2F)nn1	·	-3	·	·	4	·
CCOC(=O)N1CCN(C(=O)CCl)CC1	77*	4	3	8	-4	92*
COC(=O)[C@@H]1[C@H](O[Si](C)(C)C(C)(C)C)C2OC2C[C@H]1S(=O)(=O)c1ccccc1 (stereo partly specified)	·	3	·	·	0	·
Cc1c(Br)c(O)c(Br)c(O)c1/C=N/n1c(-c2ccccc2)n[nH]c1=S	58*	·	1	17	·	35*
COc1ccc(-c2cc(=O)oc3c(O)c(O)ccc23)cc1	58*	9	7	2	-2	19
COC1(OC)N=C(N)C2(C#N)C(c3cccc(Oc4ccccc4)c3)C12C#N (stereo unspecified)	65*	-2	-1	-1	-7	30
CCCCNC(=O)Oc1cc(CCl)on1	83*	·	-1	-5	·	91*	GSTO1 ABPP inh=21
COC(=O)c1ccc(S(=O)(=O)N2CCC(NC(=O)Cc3ccccc3)CC2)cc1	·	-4	·	·	7	·
COCCN(C(=O)COC(=O)c1cc2c(s1)CCC2)c1c(N)n(Cc2ccccc2)c(=O)[nH]c1=O	52*	13	5	-2	4	36*
Cc1ccc2c(c1)c1c3n2CCN(C(=O)CCl)C3CCC1 (stereo unspecified)	93*	1	-1	39*	13	93*	GSTO1 ABPP inh=85*
Cc1c(N=c2c(=O)c3ccccc3c2=O)c(=O)n(-c2ccccc2)n1C	57*	·	-6	56*	·	77*
COc1ccc(NC(=O)C(OC(=O)c2ccc([N+](=O)[O-])o2)c2ccccc2)cc1Cl (stereo unspecified)	50*	3	-12	-7	5	10
CC(=O)Oc1cccc(N2C(=O)c3cccc4c([N+](=O)[O-])ccc(c34)C2=O)c1	-24	-2	-2	-21	7	·
COc1ccc(NC(=O)CN2CCN(S(=O)(=O)c3ccc(Cl)cc3)CC2)cc1Cl	6	2	2	2	-1	·
c1ccc(COCCC2CO2)cc1 (stereo unspecified)	61*	·	0	-1	·	72*	GSTO1 ABPP inh=59
CCOc1cc(/C=N/NC(N)=O)cc(Br)c1OCc1ccccc1F	-3	6	1	0	1	·
CCC(NC(=O)C1CCCN(c2ncccn2)C1)c1ccccc1 (stereo unspecified)	·	-1	·	·	6	·
O=C(CCNS(=O)(=O)c1ccccc1)NNC(=O)c1csc(N2CCOCC2)n1	6	0	0	-2	2	·
CCCCCCCCN1C(=O)[C@@H](CC(=O)NCCC(C)C)C[C@@]2(C(=O)OC)C1=C[C@H](COCc1ccccc1)O[C@@H]2C	·	-1	·	·	5	·
O=[N+]([O-])c1cccc(C=Nc2cccc3ccccc23)c1O	41*	4	-10	3	2	4
COc1ccc(C2=NN(C(=O)CSc3nnc(-c4ccccc4F)o3)C(c3ccco3)C2)cc1 (stereo unspecified)	-1	2	0	6	-17	·

Screens from PubChem.
